# SF-1 act: activators of human SF-1, primary screen, cell-based, CHO-K1, Gal4-SF-1 LBD, luciferase luminescence; actives 1.9% (n = 65,000); activation, % at 10 µM; CHO-K1 Gal4-SF-1 LBD luciferase reporter; % increase over DMSO SF-1-specific signal; AID 522, 2006;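 active = activation above the mean activation of all tested compounds plus 3 SD, cut at about 50% in these data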
# Target sequence (Q13285 whole entry, looked up, the tested form may be a part): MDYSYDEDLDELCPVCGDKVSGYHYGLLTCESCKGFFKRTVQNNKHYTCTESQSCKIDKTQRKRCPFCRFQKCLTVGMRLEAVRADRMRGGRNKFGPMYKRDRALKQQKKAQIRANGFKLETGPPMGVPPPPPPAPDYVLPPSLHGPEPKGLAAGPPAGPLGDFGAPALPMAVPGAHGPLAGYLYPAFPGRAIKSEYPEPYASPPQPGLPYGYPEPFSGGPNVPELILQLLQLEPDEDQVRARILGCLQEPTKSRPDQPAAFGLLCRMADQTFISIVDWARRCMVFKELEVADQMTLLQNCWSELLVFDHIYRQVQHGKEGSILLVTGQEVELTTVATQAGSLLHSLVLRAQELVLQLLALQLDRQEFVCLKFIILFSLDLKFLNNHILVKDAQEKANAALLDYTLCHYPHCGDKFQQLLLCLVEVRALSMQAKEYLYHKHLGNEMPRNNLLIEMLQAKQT
#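 Assay system – CHO-K1 cells with Gal4–hSF-1 LBD chimera plus Gal4-driven luciferase · Quantity – 4,000 cells per well · Times – compound added 1 h post-seeding, 20 h exposure at 37 °C, 5% CO2 · Measured by – luciferase light emission · Benchmarks – DMSO and mock-transfected background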
# MMP13 inh: human MMP13 inhibitors, primary screen, biochemical, FRET peptide cleavage; Collagenase 3 (Homo sapiens), P45452; MMP-13 fTHP FRET cleavage, Mca fluorescence; inhibition, % at 4 µM; actives 0.07% (n = 65,000); AID 570, 2006;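 active = inhibition above the mean of compound-free control plate wells plus 3 SD, cut at about 14% in these data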;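 also: 0% = DMSO wells and 100% = wells with reference MMP-13 inhibitor after basal subtraction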
# RORa activator: activators of orphan receptor RORA, primary screen, cell-based, luminescence. actives 1.5% (n = 65,000). CHO-K1 Gal4-RORA LBD luciferase reporter; percent increase over mock-subtracted basal signal. Nuclear receptor ROR-alpha (Homo sapiens), P35398. activation, % at 10 µM;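 active = activation above the mean of all tested compounds plus 3 SD, cut at about 49% in these data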;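 also: 0% = DMSO-treated RORA cells and 100% = added signal equal to DMSO minus mock-transfected cells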
# AP complement: alternative complement pathway inhibitors, primary screen, biochemical, ELISA, human serum, orthogonally pooled compounds; AID 1235, 2008; inhibition, % at 5 µM; actives 0.08% (n = 62,000); LPS-coated ELISA, C3 deposition; tested in compound mixtures;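 active = inhibition above 30% in each of the two pooled mixtures holding the compound, so the lower value exceeds 30%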;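 also: 0% = serum in Mg-EGTA without compound and 100% = EDTA serum blank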
#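 Assay system: human serum alternative complement pathway, C3 deposition on LPS-coated wells; Dosing: 5 µM per compound in ten-compound mixtures; Detection: Anti-C3 ELISA, OD 450 nm; Buffer or medium: Mg2+-EGTA GVB++ buffer containing human serum at 1:15 dilution; Timing: 1 h at 37 °C; Replication: two different pools per compound.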
# HePTP inhibitor: inhibitors of human HePTP phosphatase, primary screen, biochemical, absorbance, leukemia target; actives 0.64% (n = 110,000); inhibition, % at 20 µM; recombinant HePTP phosphatase activity, OD absorbance; AID 521, 2006; Tyrosine-protein phosphatase non-receptor type 7 (Homo sapiens), P35236; in the data active = inhibition above about 50%;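 also: plate controls were vehicle for no effect and reference inhibitor for full effect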
# Ec RNAP inh: E. coli RNAP inhibitors, biochemical | DNA-directed RNA polymerase subunit beta (Escherichia coli (strain K12)), P0A8V2 | E. coli RNA polymerase, fluorescence transcription assay | inhibition, %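 (tested at 10 µM)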 | actives 0.2% (n = 62,000) | AID 559, 2006; in the data active = inhibition above about 20%;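 also: 0% = enzyme without compound and 100% = no enzyme blank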
# Numbers without * were called inactive; nt = no result shown; ! = not active in a repeat. In the library only some 2.4% were active in any assay of this set; here they are far more common.
SMILES,SF-1 act,MMP13 inh,RORa activator,AP complement,HePTP inhibitor,Ec RNAP inh
CCCCOC(=O)Nc1ccc(N2CCCCC2)cc1,64.5*,-1.7,94.6*,4.5,6.3,5.0
Cc1cc(Nc2ccc(F)cc2)n2nc(C)nc2n1,-14.7,7.8,-16.4,14.8,-3.4,21.6*
CC1C(O)=C(c2nc3ccccc3[nH]2)C(=N)N1c1ccccc1 (configuration not stated),54.3*,1.3,26.4,-11.3,-6.6,5.3
CCOC(=O)CSc1nc2cc(C)ccc2cc1C#N,85.0*,-1.6,71.3*,-8.5,-3.3,9.0
COc1ccc(-c2nnc(SCC(=O)N3CCOCC3)o2)cc1,37.8,-6.7,73.0*,-15.9,-4.0,5.2
CCOC(=O)C1=C(C)NC2=C(C(=O)c3ccccc32)C1c1ccccc1[N+](=O)[O-] (configuration not stated),nt,nt,nt,nt,2.7,nt
Cc1csc2nc(CSc3nncn3-c3ccccc3)c(Br)n12,21.3,-1.6,-2.0,9.3,10.7,5.1
O=C(N/N=C\c1ccccc1Br)c1cnccn1,nt,nt,nt,nt,8.3,nt
Cn1ncc2c(Nc3ccc4ccccc4c3)ncnc21,33.5,4.8,41.7,2.5,3.5,21.1*
Nc1nonc1-c1noc(CCCN2C(=O)c3ccccc3C2=O)n1,49.5*,6.1,39.8,17.1,2.5,-1.1
Cc1ccccc1-n1c(C)nnc1SCc1nc2ccccc2s1,55.1*,-1.0,57.6*,16.6,4.8,4.4
COC(=O)c1cccc(NC(=O)Cn2cnc3c2c(=O)n(C)c(=O)n3C)c1,6.8,14.9*,-18.7,-22.5,-0.3,4.5
CCN(CC)CCCOc1c(Cl)cccc1Cl,nt,nt,nt,nt,-17.8,nt
CC(C1COc2ccccc2O1)N1C(=O)CCC1=O (configuration not stated),nt,nt,nt,nt,-2.0,nt
CCc1nc(Nc2ccc(N3CCN(C(C)=O)CC3)cc2)c2oc3ccccc3c2n1,53.4*,2.5,12.5,1.7,6.6,6.8
CC(C1CC1)N(Cc1ccccc1)C(=O)c1ccc(F)cc1 (configuration not stated),nt,nt,nt,nt,-11.8,nt
CCOC(=O)c1cnn(-c2cc(C)c3ccccc3n2)c1N,18.3,2.0,15.0,12.1,4.7,-5.0
Cc1ccc(/C=C2\C(=O)NC(=S)N(c3ccc(Br)cc3)C2=O)o1,nt,nt,nt,nt,33.4,nt
O=C(O)CCC(NS(=O)(=O)c1ccc(-c2ccccc2)cc1)C(=O)O (configuration not stated),1.6,50.5*,-3.2,5.5,-3.7,2.8
CCCc1cc(=O)n2[nH]c(-c3ccc(F)cc3)cc2n1,nt,nt,nt,nt,-4.3,nt
O=C(Nc1cccc(Cl)c1)c1cnn2cccnc12,104.8*,4.9,48.3,12.1,-2.4,1.1
c1csc(-c2csc(-c3cccs3)n2)c1,62.6*,-6.9,30.0,12.6,9.9,0.4
O=C1OC(c2ccc(Oc3ccccc3)cc2)=C/C1=C/c1ccco1,nt,nt,nt,nt,101.4*,nt
CC(=O)Nc1ccccc1NC(=O)c1cccc(Cl)c1,nt,nt,nt,nt,2.2,nt
CC(C)(C)n1ncc2c(=O)n(CC(=O)NC3CCCCC3)cnc21,68.3*,-4.5,23.8,27.5,2.3,1.5
SMILES,SF-1 act,MMP13 inh,RORa activator,AP complement,HePTP inhibitor,Ec RNAP inh
c1ccc(Nc2nc(-c3cccs3)cs2)nc1,48.9,2.6,4.2,9.8,-0.7,6.1
Cc1cc(NC(=O)c2cnn3cccnc23)no1,32.0,-5.9,19.3,4.5,-3.7,5.9
COC(=O)Cn1c(C)nc2c(sc3nc(C)cc(C)c32)c1=O,50.1*,-3.8,39.9,19.2,7.1,2.0
Cc1nc2c(-c3ccccc3)cnn2c(C(C)(C)C)c1C,nt,nt,nt,nt,-9.8,nt
CC1=C(C(=O)OCCOc2ccccc2)C(c2ccc(Cl)c([N+](=O)[O-])c2)C2=C(CC(C)(C)CC2=O)N1 (configuration not stated),nt,nt,nt,nt,2.5,nt
c1ccc(-c2nnc(-c3ccccn3)nc2-c2ccccc2)cc1,nt,nt,nt,nt,-0.1,nt
COc1cccc(C(=O)Nc2ncc3c(n2)CC(c2ccc(OC)cc2OC)CC3=O)c1 (configuration not stated),56.6*,5.7,18.1,-0.4,0.9,7.0
O=C(Nc1ccc(NC(=O)C23CC4CC(CC(C4)C2)C3)cn1)c1ccco1,89.9*,-0.2,28.1,2.5,10.7,6.1
O=C1C(=O)N(CC2CCCO2)C(c2ccccc2)/C1=C(/O)c1ccccc1 (configuration not stated),nt,nt,nt,nt,11.8,nt
CCCCNCCCOc1cc(C)cc(C)c1,nt,nt,nt,nt,-25.2,nt
Fc1ccc(-c2noc(-c3ccccc3Cl)n2)cc1,nt,nt,nt,nt,7.5,nt
CC(=O)N1CCN(c2ccc(Nc3ncnc4c3oc3ccccc34)cc2)CC1,16.6,2.2,-14.8,14.3,4.9,2.7
COc1ccc(N2CCN(C(=O)c3ccc4nc(N5CCCCC5)sc4c3)CC2)cc1,30.6,-1.6,68.0*,4.6,-3.0,2.1
Cc1ccc(/C=C2\C(=O)NC(=S)N(c3ccc(Br)cc3C)C2=O)o1,nt,nt,nt,nt,87.3*,nt
CN1CCc2c(sc3c2C(=O)NC(c2ccc4ccccc4c2)N3)C1 (configuration not stated),nt,nt,nt,nt,-6.2,nt
O=C(NCCc1ccccc1)c1cnc2sccn2c1=O,38.4,-14.4,83.6*,21.4,7.2,8.3
O=c1c2c([nH]c3ccccc13)C(=C1CCCC1)CC2,-10.7,-19.0,-9.9,11.4,9.8,13.1
Cc1cc(N)n2ncc(-c3ccccc3)c2n1,75.3*,-9.5,88.5*,10.8,2.6,0.6
Cc1c(C(=O)NCC2CCCO2)oc2ccc(S(=O)(=O)N3CCCC3)cc12 (configuration not stated),20.9,0.7,5.1,5.4,11.0,7.0
CN(C)S(=O)(=O)c1ccc(C(=O)NCCOc2ccccc2)cc1,56.3*,-1.0,38.2,6.3,5.1,nt
O=C(O)c1ccc(Cl)c(-c2ccc(/C=N\Nc3ccc([N+](=O)[O-])cn3)o2)c1,nt,nt,nt,nt,53.8*,nt
O=C(O)c1ccc2oc(SCC(=O)N3CCCCC3)nc2c1,54.3*,0.3,29.2,-8.0,-0.6,11.1
CCOn1c(=O)c(-c2cc3ccccc3o2)[n+]([O-])c2ccccc21,97.4*,5.5,60.0*,5.2,1.8,1.8
CCOC(=O)C1=NN(C(=O)c2cccc([N+](=O)[O-])c2)C(O)(c2ccc(Cl)cc2)C1 (configuration not stated),nt,nt,nt,nt,103.9*,nt
Cc1ccc2nc(-c3ccc(NC(=O)c4cccc(Cl)c4Cl)cc3)sc2c1,nt,nt,nt,nt,-18.7,nt
CCOC(=O)c1c(C)c(C(=O)Nc2ccc(N(C)C)cc2)c(C)n1CC,72.1*,-2.9,54.3*,10.0,-2.6,2.4
Cc1ccc(-c2csc(Nc3ccc(O)cc3)n2)c(C)c1,nt,nt,nt,nt,-18.3,nt
CCOC(=O)c1cnn(-c2ccccn2)c1N,34.9,-1.1,53.0*,-10.6,8.6,4.0
O=C(NC(=S)Nc1cc([N+](=O)[O-])cc(Cl)c1O)c1cccnc1,nt,nt,nt,nt,102.6*,nt
